Experimental data from ChEMBL document CHEMBL1152882, “Optimization of novel di-substituted cyclohexylbenzamide derivatives as potent 11 beta-HSD1 inhibitors” (Bioorg Med Chem Lett, 2009).

Assays:
[1] = target: T1, Nuclear receptor subfamily 1 group I member 2 (Homo sapiens, UniProt O75469); experiment: Activation of human PXR expressed in human HepG2 cells at 2 uM by luciferase reporter gene assay relative to rifampin; format: cell-based; conditions: hepg2, 2 µM
T1 sequence (O75469 whole entry): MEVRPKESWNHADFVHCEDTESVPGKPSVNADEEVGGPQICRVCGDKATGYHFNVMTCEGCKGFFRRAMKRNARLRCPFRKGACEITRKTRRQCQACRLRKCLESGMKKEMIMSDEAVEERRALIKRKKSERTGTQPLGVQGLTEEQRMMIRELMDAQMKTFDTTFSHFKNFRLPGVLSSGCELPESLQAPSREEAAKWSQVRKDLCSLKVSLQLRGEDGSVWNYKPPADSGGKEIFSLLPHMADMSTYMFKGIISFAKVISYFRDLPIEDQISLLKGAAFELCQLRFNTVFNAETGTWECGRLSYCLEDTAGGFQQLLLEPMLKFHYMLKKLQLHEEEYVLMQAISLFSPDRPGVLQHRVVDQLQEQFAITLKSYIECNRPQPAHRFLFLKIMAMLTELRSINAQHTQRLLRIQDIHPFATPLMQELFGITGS
Method in brief: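 Transactivation was measured in HepG2 cells transfected with a luciferase reporter construct driven by human PXR cDNA. Luciferase activity was read by chemiluminescence and expressed as percent of the rifampin control.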

[2] = target: 11-beta-hydroxysteroid dehydrogenase 1 (Homo sapiens, UniProt P28845); experiment: Inhibition of FLAG-tagged full length human 11beta-HSD1 expressed in baculovirus-infected Trichoplusia ni Hi5 cells assessed as reduction of [3H]cortisone to [3H]cortisol by scintillation proximity assay in presence of NADPH; format: cell-based, BTI-TN-5B1-4
Chain of 11-beta-hydroxysteroid dehydrogenase 1 (Homo sapiens, UniProt P28845) (P28845 whole entry): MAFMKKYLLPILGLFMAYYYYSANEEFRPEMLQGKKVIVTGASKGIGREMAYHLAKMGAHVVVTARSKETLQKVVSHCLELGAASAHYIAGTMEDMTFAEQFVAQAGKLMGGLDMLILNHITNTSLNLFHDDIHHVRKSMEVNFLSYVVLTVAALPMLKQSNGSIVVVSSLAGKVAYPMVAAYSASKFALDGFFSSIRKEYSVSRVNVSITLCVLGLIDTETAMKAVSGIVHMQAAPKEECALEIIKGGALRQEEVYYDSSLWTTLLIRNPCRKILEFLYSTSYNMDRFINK

[3] = system: HeLa; experiment: Cytotoxicity against human HeLa cells after 72 hrs by alamar blue assay
[4] = Metabolic stability in human liver microsomes assessed as compound turnover after 30 mins; format: ADME, Microsome; conditions: read-out: Activity
[5] = Metabolic stability in rat liver microsomes assessed as compound turnover after 30 mins; format: ADME, Microsome; conditions: read-out: Activity
[6] = Clearance in cynomolgus monkey at 0.5 mg/kg, iv and 2 mg/kg, po; conditions: in vivo
[7] = Bioavailability in rat at 0.7 mg/kg, iv and 2 mg/kg, po; format: ADME, organism-based; conditions: in vivo
Method in brief: (§1)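 Single-dose PK: intravenous dose 0.5 or 0.7 mg/kg (footnotes a, b), oral dose 2.0 mg/kg. Reported parameters are iv clearance (L/h/kg), Vdss (L/kg), oral AUC and % oral bioavailability.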

[8] = Bioavailability in cynomolgus monkey at 0.5 mg/kg, iv and 2 mg/kg, po; conditions: in vivo
[9] = AUC in cynomolgus monkey at 2 mg/kg, po; format: ADME, organism-based, Macaca fascicularis; set-up: dose 2 mg/kg, route oral; conditions: plasma; method in brief: as §1
[10] = Volume of distribution at steady state in rat at 0.7 mg/kg, iv and 2 mg/kg, po; format: ADME, organism-based; conditions: in vivo, read-out: Vdss; method in brief: as §1
[11] = Clearance in rat at 0.7 mg/kg, iv and 2 mg/kg, po; format: ADME, organism-based; conditions: in vivo; method in brief: as §1
[12] = AUC in rat at 2 mg/kg, po; format: ADME, organism-based; set-up: dose 2 mg/kg, route oral; conditions: plasma; method in brief: as §1
[13] = Volume of distribution at steady state in cynomolgus monkey at 0.5 mg/kg, iv and 2 mg/kg, po; conditions: in vivo, read-out: Vdss
[14] = system: Cynomolgus monkey; experiment: cells; conditions: Macaca fascicularis, Adipose tissue
[15] = Clearance in rat at 0.5 mg/kg, iv and 2 mg/kg, po; format: ADME, organism-based; conditions: in vivo; method in brief: as §1
[16] = Bioavailability in cynomolgus monkey at 0.5 mg/kg, iv and 2 mg/kg, po; format: ADME, organism-based, Macaca fascicularis; conditions: in vivo; method in brief: as §1
[17] = Volume of distribution at steady state in rat at 0.5 mg/kg, iv and 2 mg/kg, po; format: ADME, organism-based; conditions: in vivo, read-out: Vdss; method in brief: as §1
[18] = Fraction unbound in human serum by ultracentrifugation assay; format: ADME, cell-free
Method in brief: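 Human protein binding was measured with separation by ultracentrifugation and reported as fraction unbound.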

[19] = Volume of distribution at steady state in cynomolgus monkey at 0.5 mg/kg, iv and 2 mg/kg, po; format: ADME, organism-based, Macaca fascicularis; conditions: in vivo, read-out: Vdss; method in brief: as §1
[20] = Tmax in po dosed Sprague-Dawley rat; format: ADME, organism-based; conditions: in vivo
[21] = target: 11-beta-hydroxysteroid dehydrogenase 1 (Rattus norvegicus, UniProt P16232); experiment: Inhibition of rat 11beta-HSD1
Chain of 11-beta-hydroxysteroid dehydrogenase 1 (Rattus norvegicus, UniProt P16232) (P16232 whole entry): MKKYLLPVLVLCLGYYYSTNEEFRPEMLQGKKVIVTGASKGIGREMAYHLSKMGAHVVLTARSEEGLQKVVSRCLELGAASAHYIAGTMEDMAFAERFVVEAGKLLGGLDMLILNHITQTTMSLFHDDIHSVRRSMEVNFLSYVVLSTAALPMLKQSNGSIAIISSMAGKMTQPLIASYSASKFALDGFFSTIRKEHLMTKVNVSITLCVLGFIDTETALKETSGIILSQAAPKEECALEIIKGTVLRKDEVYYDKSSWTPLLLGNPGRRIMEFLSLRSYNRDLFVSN
Method in brief: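 Biochemical assay using baculovirus-produced recombinant full-length rat 11β-HSD1 with NADPH as cofactor. Substrate is [3H]cortisone. The [3H]-cortisol formed is captured by anti-cortisol monoclonal antibody SPA beads and quantified by scintillation. IC50 is from dose-response curve fitting of at least duplicate samples.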

[22] = system: Rattus norvegicus; experiment: Inhibition of 11beta-HSD1 in epididymal fat tissue of po dosed Sprague-Dawley rat assessed as reduction in [3H]cortisol production after 2 hrs by scintillation proximity assay; conditions: Adipose tissue
[23] = Clearance in cynomolgus monkey at 0.5 mg/kg, iv and 2 mg/kg, po; format: ADME, organism-based, Macaca fascicularis; conditions: in vivo; method in brief: as §1
[24] = Bioavailability in rat at 0.5 mg/kg, iv and 2 mg/kg, po; format: ADME, organism-based; conditions: in vivo; method in brief: as §1

Row | Activity [1] [%] | metabolised at 0.5 h [4] [%] | metabolised at 0.5 h [5] [%] | SMILES | IC50 [3] [nM] | other results
1 | 75 | 33 |  | C[C@](O)(c1ccc(C(=O)N(C2CC2)[C@H]2CC[C@@H](c3ccc(C#N)cc3)CC2)cc1)C(F)(F)F | > 10000 | IC50 [2]: 4.9 nM
2 | 6.3 | 6.9 | 95 | C[C@@](O)(c1ccc(C(=O)N(C2CC2)[C@H]2CC[C@@](C#N)(c3ccccn3)CC2)cc1)C(F)(F)F | > 10000 | 
3 | < 5 | < 5 | 35 | C[C@](O)(c1ccc(C(=O)N(C2CC2)[C@H]2CC[C@](C#N)(c3cccnc3)CC2)cc1)C(F)(F)F | > 10000 | 
4 | < 5 | 6.8 | < 5 | C[C@](O)(c1ccc(C(=O)N(C2CC2)[C@H]2CC[C@](C#N)(c3ccc(C#N)cc3)CC2)cc1)C(F)(F)F | > 10000 | 
5 | 5.9 | 10 | 43 | C[C@](O)(c1ccc(C(=O)N(C2CC2)[C@H]2CC[C@](O)(CC3CC3)CC2)cc1)C(F)(F)F | 2800 | 
6 | < 5 | < 10 | < 10 | C[C@](O)(c1ccc(C(=O)N(C2CC2)[C@H]2CC[C@](C#N)(C3CC3)CC2)cc1)C(F)(F)F | > 10000 | clearance [6]: 1.55 mL/min/kg; bioavailability [7]: 40%; bioavailability [8]: 5%; AUC [9]: 1000 ng·h/mL; Vd [10]: 2.2 L/kg; clearance [11]: 3.17 mL/min/kg; AUC [12]: 4100 ng·h/mL; Vd [13]: 1.9 L/kg
7 | < 3.4 | 10 | 69 | CC(C)[C@]1(O)CC[C@@H](N(C(=O)c2ccc([C@](C)(O)C(F)(F)F)cc2)C2CC2)CC1 | > 10000 | 
8 | < 5 | < 5 | < 5 | C[C@](O)(c1ccc(C(=O)N(C2CC2)[C@H]2CC[C@](O)(c3cccnc3)CC2)cc1)C(F)(F)F | > 10000 | 

More lines, now with the values behind:

Row | SMILES | Activity [1] [%] | metabolised at 0.5 h [4] [%] | metabolised at 0.5 h [5] [%] | IC50 [3] [nM] | other results
9 | C[C@](O)(c1ccc(C(=O)N(C2CC2)[C@H]2CC[C@H](c3cccnc3)CC2)cc1)C(F)(F)F | 2.2 | < 5 |  | 2500 | IC50 [2]: 1.7 nM
10 | C[C@@](O)(c1ccc(C(=O)N(C2CC2)[C@H]2CC[C@](C#N)(c3ccccn3)CC2)cc1)C(F)(F)F | 7.6 | < 5 | 14 | > 10000 | 
11 | C[C@](O)(c1ccc(C(=O)N(C2CC2)[C@H]2CC[C@@H](c3cccnc3)CC2)cc1)C(F)(F)F | 38 | 94 |  | > 10000 | IC50 [2]: 1.6 nM
12 | C[C@](O)(c1ccc(C(=O)N(C2CC2)[C@H]2CC[C@](O)(C3CC3)CC2)cc1)C(F)(F)F | < 5 | < 5 | 7.4 | > 10000 | IC50 [14]: 640 nM; clearance [15]: 4 mL/min/kg; bioavailability [16]: 43%; Vd [17]: 2.7 L/kg; fraction unbound [18]: 0.12; Vd [19]: 1.5 L/kg; Tmax [20]: 2 h; IC50 [21]: 244 nM; ED50 [22]: 10 mg/kg; clearance [23]: 1.83 mL/min/kg; AUC [9]: 4700 ng·h/mL; bioavailability [24]: 76%; AUC [12]: 8900 ng·h/mL
13 | C[C@](O)(c1ccc(C(=O)N(C2CC2)[C@H]2CC[C@](C#N)(c3ccccc3)CC2)cc1)C(F)(F)F | < 5 | < 5 | 6 | > 10000 | 
14 | C[C@](O)(c1ccc(C(=O)N(C2CC2)[C@H]2CC[C@](O)(c3ccccn3)CC2)cc1)C(F)(F)F | 6.1 | < 5 | < 5 | > 10000 | 
15 | C[C@](O)(c1ccc(C(=O)N(C2CC2)[C@H]2CC[C@H](c3ccc(C#N)cc3)CC2)cc1)C(F)(F)F | 11 | < 5 |  | 1100 | IC50 [2]: 0.76 nM
16 | C[C@](O)(c1ccc(C(=O)N(C2CC2)[C@H]2CC[C@@](C)(O)CC2)cc1)C(F)(F)F | < 5 | < 5 | < 5 | > 10000 | 
17 | C[C@](O)(c1ccc(C(=O)N(C2CC2)[C@H]2CC[C@@](O)(c3ccccc3)CC2)cc1)C(F)(F)F | < 5 | 15 | > 95 | > 10000 | 
18 | C[C@](O)(c1ccc(C(=O)N(C2CC2)[C@H]2CC[C@H](c3ccccc3)CC2)cc1)C(F)(F)F | 31 | < 5 |  | > 10000 | 
19 | C[C@](O)(c1ccc(C(=O)N(C2CC2)[C@H]2CC[C@](O)(c3ccccc3)CC2)cc1)C(F)(F)F | < 5 | < 5 | < 5 | 5100 | 
